S1P4 ag: agonists of human S1P4 receptor | activation, % at 4.98 µM | S1P4-expressing cell line, agonist reporter assay | O95977 | 220,000 tested, 0.35% active; in the data active means activation above about 11%;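 further: 0% = DMSO vehicle and 100% = reference agonist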
NPY Y1 blocker: NPY-Y1 (human) receptor antagonism | P25929 | HEK293-CNG Y1 cells, membrane potential fluorescence; NPY at EC95, then isoproterenol | inhibition, % at 3.6 µM | 200,000 tested, 1% active | AID 1040;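 active means inhibition above the campaign mean inhibition of all tested compounds plus 3 SD, cut at about 20% in these data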;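 further: 0% = DMSO wells given NPY plus isoproterenol and 100% = isoproterenol alone without NPY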
Target sequence (P25929 whole entry, looked up): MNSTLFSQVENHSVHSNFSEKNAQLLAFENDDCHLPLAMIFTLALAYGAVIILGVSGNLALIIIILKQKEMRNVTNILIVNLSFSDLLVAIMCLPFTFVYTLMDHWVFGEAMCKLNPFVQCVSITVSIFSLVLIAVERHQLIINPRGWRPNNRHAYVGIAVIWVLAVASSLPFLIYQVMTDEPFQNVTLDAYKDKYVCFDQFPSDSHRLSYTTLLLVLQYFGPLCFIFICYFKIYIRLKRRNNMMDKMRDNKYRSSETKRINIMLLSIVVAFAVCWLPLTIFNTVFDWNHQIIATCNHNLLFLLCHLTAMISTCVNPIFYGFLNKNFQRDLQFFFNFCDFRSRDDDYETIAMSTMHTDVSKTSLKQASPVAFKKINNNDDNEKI
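Material: HEK293 Y1/CNG channel cell line; also added: NPY (25 nM), isoproterenol (1 µM), Ro 20-1724 (25 µM); doses: one concentration, 3.6 µM, in 0.4% DMSO; schedule: compound incubation 1 h at room temperature, readout 45 min post-stimulation; technique: membrane potential fluorescence; measure: fluorescence ratio normalized to % inhibition between controls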
NPY1 pot ag: potentiates or activates human NPY-Y1 receptor; NPY-Y1 expressing cells, potentiator/agonist activation; activation, % at 3.6 µM; 220,000 tested, 0.37% active; AID 1304; in the data active means activation above about 33%, passing the limit was not always enough;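 further: cells stimulated with NPY at EC10 then isoproterenol at EC100; 0% = low agonist plus stimulus and 100% = saturating agonist plus stimulus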
S1P4 antag: blocks the human S1P4 receptor; O95977; S1P4-expressing cells, antagonist mode, reporter read-out; inhibition, % at 4.98 µM; 220,000 tested, 0.26% active; in the data active means inhibition above about 29%;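 further: 0% = wells stimulated with agonist and 100% = vehicle wells without agonist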
NPY2 pot ag: human NPY-Y2 potentiation or agonism, primary screen | 220,000 tested, 0.45% active | P49146 | AID 1359 | activation, % at 3.6 µM | cells expressing NPY-Y2, potentiator/agonist read-out; in the data active means activation above about 27%;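 further: cells stimulated with NPY near EC25 plus isoproterenol at EC100; 0% = vehicle plus submaximal agonist and 100% = vehicle plus saturating agonist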
NPY Y2 blocker: blocks the human neuropeptide Y Y2 receptor; 140,000 tested, 0.99% active; NPY-Y2 expressing cells, antagonist mode; P49146; inhibition, % at 2.7 µM; in the data active means inhibition above about 17%;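 further: 0% = vehicle with agonist challenge and 100% = reference antagonist with challenge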
S1P4 antag conf: confirmation of human S1P4 receptor antagonists. shares compounds with S1P4 antag. S1P4-expressing cell line, antagonist mode, reporter read-out. inhibition, % at 4.98 µM. 520 tested, 71% active; in the data active means inhibition above about 30%
S1P1 antag: counter-screen for S1P4 antagonists: antagonists of human S1P1 | 520 tested, 37% active | cell-based S1P1 antagonist counterscreen, inhibition | inhibition, % at 4.98 µM | shares compounds with S1P4 antag; in the data active means inhibition above about 40%;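 further: receptor stimulated with S1P near its EC80; 0% = agonist stimulated wells and 100% = vehicle only wells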
Target sequence (P21453 whole entry, looked up): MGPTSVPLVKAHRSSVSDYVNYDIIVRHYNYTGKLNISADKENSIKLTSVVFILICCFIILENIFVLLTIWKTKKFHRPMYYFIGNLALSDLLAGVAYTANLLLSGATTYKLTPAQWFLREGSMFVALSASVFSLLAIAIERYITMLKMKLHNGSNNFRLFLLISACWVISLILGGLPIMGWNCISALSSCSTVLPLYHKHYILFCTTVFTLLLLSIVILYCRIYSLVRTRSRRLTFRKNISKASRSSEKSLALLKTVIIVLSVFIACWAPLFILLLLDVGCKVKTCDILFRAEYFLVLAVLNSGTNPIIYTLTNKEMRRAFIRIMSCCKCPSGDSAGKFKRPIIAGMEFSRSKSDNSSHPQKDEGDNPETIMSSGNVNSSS
Starred values were filed as active, the others as inactive; nt = no result shown. Rows were chosen to be rich in hits. Some 2.4% of all compounds tested hit in one or more screens of this group.

SMILES | S1P4 ag | NPY Y1 blocker | NPY1 pot ag | S1P4 antag | NPY2 pot ag | NPY Y2 blocker | S1P4 antag conf | S1P1 antag
Cc1ccc(-n2ncc(C#N)c2N)cc1 | 2.1 | nt | 0.5 | -15.7 | -16.1 | nt | nt | nt
Cc1cccc(CSc2cccc3cccnc23)c1 | -1.6 | 9.8 | -13.3 | 38.6* | -16.6 | 3.8 | 95.6* | 64.7*
COc1cc(NC(=O)Cn2ncc(Cl)c(Cl)c2=O)c(C)cc1[N+](=O)[O-] | 10.4 | -4.9 | 21.1 | 93.2* | -4.2 | nt | 118.7* | 40.2*
Cc1ccc(C(=O)N/C(=C\c2ccccc2)C(=O)NCC2CCCO2)cc1 (configuration not stated) | -0.5 | 2.2 | -2.1 | -9.2 | 9.4 | -0.1 | nt | nt
COc1ccccc1CC(=O)Nc1ccc(-c2noc(COc3ccc(Br)cc3)n2)cc1 | 0.7 | 14.7 | -8.5 | -23.9 | -8.6 | 6.6 | nt | nt
Oc1c(C(c2ccccc2Cl)N2CCCC2)ccc2cccnc12 (configuration not stated) | -0.5 | -4.1 | 4.5 | 29.6* | 2.7 | nt | 112.2* | 92.0*
CN(Cc1cc2ccccc2[nH]c1=O)C(=O)c1cccs1 | 0.4 | 1.8 | -2.2 | -6.3 | 4.3 | nt | nt | nt
CC(C)c1ccc(CNc2c([N+](=O)[O-])c(=O)oc3ccccc23)cc1 | -0.3 | 9.2 | 6.7 | 32.1* | -16.4 | nt | -3.4 | -8.7
CC(C)c1ccccc1NC(=O)CNC(C)c1ccc(F)cc1 (configuration not stated) | -0.6 | 2.2 | 13.6 | -16.5 | 0.7 | nt | nt | nt
COc1ccc([N+](=O)[O-])c(S(=O)(=O)c2ccccc2)n1 | -1.9 | nt | -5.5 | 88.5* | 18.4 | nt | 118.6* | 79.1*
CN(C(=S)SCc1ccccc1)C1CCS(=O)(=O)C1 (configuration not stated) | 0.4 | -2.8 | 7.5 | -2.0 | 3.9 | nt | nt | nt
O=C(Nc1cccc(NC(=O)c2cccs2)c1)c1ccc([N+](=O)[O-])o1 | -1.6 | nt | 22.2 | 55.6* | -3.9 | nt | 65.7* | 62.0*
Cc1ccc(S(=O)(=O)Nc2cccc3cccnc23)cc1 | 4.1 | 8.1 | -3.9 | 41.6* | -17.1 | -0.8 | 109.9* | 98.0*
O=C(NC(NC(=S)Nc1cccc(C(=O)O)c1)C(Cl)(Cl)Cl)OCc1ccccc1 (configuration not stated) | 1.6 | -3.3 | -12.7 | -13.1 | -3.4 | 2.4 | nt | nt
Cc1cc(NC2CCCCC2)nc2ccccc12 | -0.5 | 13.7 | -9.1 | 30.3* | -12.8 | nt | 17.9 | 55.1*
CC(C)(C)NC(=S)N/N=C\c1ccc(-c2ccc([N+](=O)[O-])cc2)o1 | -2.6 | nt | 14.3 | 44.7* | 2.7 | nt | 82.6* | 133.7*
O=C(CC(SCCO)c1ccc2c(c1)OCO2)c1cccs1 (configuration not stated) | -0.6 | -0.3 | 3.4 | 36.5* | 6.2 | -1.4 | 28.5 | -20.6
O=C(O)c1cccc(-c2ccc(/C=N/Nc3ccc([N+](=O)[O-])cc3)o2)c1 | -0.5 | nt | 0.8 | 20.1 | 0.1 | nt | nt | nt
CC(=O)N1/C(=C/c2ccc(N(C)C)cc2)C(=O)c2ccccc21 | -3.9 | 18.5 | -1.8 | 30.3* | -16.4 | nt | 91.3* | 91.5*
O=C(NCCCn1ccnc1)c1nn2c(C(F)(F)F)cc(-c3ccc(Br)cc3)nc2c1Cl | -0.9 | 1.9 | 23.0 | -12.9 | -1.0 | 1.4 | nt | nt
Nc1ccc(C2CCCc3nonc32)c2nonc12 (configuration not stated) | -0.7 | 3.2 | -12.3 | 43.4* | 0.4 | -0.6 | 8.1 | 28.3
O=C(CCSc1ccccc1)NC1CCCCCC1 | -0.3 | 11.3 | 1.5 | 43.3* | -4.8 | nt | 3.1 | 26.4
COc1ccc(S(=O)(=O)N(C)c2ccc(C(=O)N3CCCCC3)cc2)cc1OC | -1.7 | nt | 18.3 | -1.4 | -11.7 | nt | nt | nt
CC(C)(CNC(=S)NCCc1ccccc1)CNC(=S)NCCc1ccccc1 | -3.8 | -3.1 | 23.8 | -0.2 | 19.6 | -2.5 | nt | nt
COc1ccc([N+](=O)[O-])c(S(=O)(=O)c2ccc(Cl)cc2)n1 | -1.4 | nt | 8.0 | 92.8* | -1.0 | nt | 116.9* | 103.6*
SMILES | S1P4 ag | NPY Y1 blocker | NPY1 pot ag | S1P4 antag | NPY2 pot ag | NPY Y2 blocker | S1P4 antag conf | S1P1 antag
O=C(/C=C/c1ccccc1)CC(O)(c1ccccc1)C(F)(F)C(F)F (configuration not stated) | -3.1 | -3.4 | -1.0 | 58.5* | 3.9 | 1.3 | 106.4* | 33.2
O=C(CN(CCc1ccccc1)S(=O)(=O)c1ccc(Br)cc1)N/N=C/c1ccccc1C(=O)O | 0.4 | -2.0 | -16.4 | -5.3 | 2.5 | nt | nt | nt
CCC(=O)OCCNc1cc(SCCC(=O)OC)c2nonc2c1[N+](=O)[O-] | -1.4 | -4.9 | 8.1 | -14.0 | 1.1 | 4.5 | nt | nt
CC(/C=C(\NC(=O)c1ccccc1)C(=O)N=Nc1c(O)[nH]c2ccc(C)cc12)=C\c1ccccc1 | -3.7 | 6.3 | 21.3 | 35.4* | 12.1 | 1.3 | 17.9 | 21.8
Cc1ccccc1Nc1nc(N)c2ccccc2n1 | 0.5 | 3.1 | -8.3 | -3.5 | 11.9 | nt | nt | nt
Cc1ccc(S(=O)(=O)Nc2cnn(-c3ccccc3)c(=O)c2Cl)cc1 | -0.3 | 1.9 | 0.4 | -2.2 | -12.3 | nt | nt | nt
CC(C)(C)NC(=O)C(c1ccc(O)cc1)N(Cc1ccco1)C(=O)Cn1nnc(-c2cccs2)n1 (configuration not stated) | 3.7 | 3.6 | -16.1 | -21.9 | -5.2 | 6.4 | nt | nt
CCCc1cnc(NCCNCC(O)COc2ccc(Cl)c(Cl)c2)nc1 (configuration not stated) | -1.3 | nt | 14.7 | 30.9* | 8.6 | nt | 25.1 | 63.9*
CC(=O)Nc1sc2c(c1C(N)=O)CCN(Cc1ccccc1)C2 | 2.2 | nt | -10.3 | -6.7 | -22.4 | nt | nt | nt
N/C(=N/OC(=O)c1ccccc1Cl)c1ncc([N+](=O)[O-])s1 | 1.1 | nt | -6.2 | 33.7* | -9.4 | nt | 27.7 | 38.3
O=C(COC(=O)c1ccccc1Br)Nc1cc(S(=O)(=O)N2CCOCC2)ccc1N1CCCC1 | -0.2 | -4.4 | -5.0 | -9.1 | 1.1 | nt | nt | nt
O=C(/C=C/c1ccccc1)CC(O)(c1ccccc1)C(F)(F)F (configuration not stated) | -2.1 | -0.7 | 4.4 | 46.9* | 14.6 | 3.5 | 106.2* | 41.4*
CCOC(=O)C1(Cc2ccccc2)CCN(Cc2cn(CC(=O)OC)c3ccccc23)CC1 | 0.6 | 13.1 | -22.0 | 29.6* | -27.6 | nt | 5.1 | 15.6
COc1ccc(N=C2S/C(=C\c3ccc(N4CCOCC4)o3)C(=O)N2CCc2c[nH]c3ccccc23)cc1 | 0.3 | -3.4 | 7.0 | 55.0* | 5.9 | -2.6 | 67.8* | 30.4
COc1cc(NC(=O)c2cc(CC(C)C)on2)c(OC)cc1Cl | 0.6 | 4.8 | -29.7 | 32.9* | -8.6 | 5.7 | 23.1 | 12.3
O=[N+]([O-])c1cc2oc3c(c2c(C=NCc2ccncc2)c1O)CCCC3 | 0.9 | -0.8 | -12.7 | 3.6 | 8.1 | -0.9 | nt | nt
Cc1ccc(-n2c(C)cc(C3=NNC(=NC4CC4)SC3)c2C)cc1C | -0.4 | 7.8 | 7.8 | -13.0 | 0.8 | 4.0 | nt | nt

Source: PubChem
